Bioassay records (PubChem)
TAAR1 ag – human TAAR1 agonists, primary screen, Fluo-8 calcium fluorescence, CHO RD-HGA16 cells; Trace amine-associated receptor 1 (Homo sapiens), Q96RJ0; vehicle wells 0%, saturating PEA agonist 100%; activation, % at 3 µM; 360,000 tested, 0.99% active;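 active means activation above the mean activation of all test compounds in the run plus 3 SD, cut at about 38% in these data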
Target sequence (Q96RJ0 whole entry, looked up): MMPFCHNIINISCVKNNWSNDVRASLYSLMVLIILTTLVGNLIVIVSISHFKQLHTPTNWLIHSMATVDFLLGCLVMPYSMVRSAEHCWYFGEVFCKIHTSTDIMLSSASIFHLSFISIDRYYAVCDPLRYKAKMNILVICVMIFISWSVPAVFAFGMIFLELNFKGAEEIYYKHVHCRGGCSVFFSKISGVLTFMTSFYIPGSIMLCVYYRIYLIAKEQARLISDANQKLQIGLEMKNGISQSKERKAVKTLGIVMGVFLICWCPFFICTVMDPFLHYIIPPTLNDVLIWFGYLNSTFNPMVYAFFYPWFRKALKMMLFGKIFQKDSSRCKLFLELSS
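System: CHO-derived RD-HGA16 cells with stable Gα16 and human TAAR1. Times: 17-24 h plating, Fluo-8 75 min 37 °C, 30 min RT. Measured by: calcium-sensitive Fluo-8 signal, excitation 470-495, emission 515-575 nm. Read-out basis: % activation relative to PEA EC100 response. Control set: DMSO and PEA EC100. Repeats: no replicates (n 1).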
TAAR1 antagonist – human TAAR1 antagonists, primary screen, Fluo-8 calcium fluorescence, CHO RD-HGA16 cells; antagonist; inhibition, % at 3 µM; 360,000 tested, 1.5% active;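 active means inhibition above a per-plate cutoff, the mean inhibition of test compounds on that plate plus 3 SD, cut at about 49% in these data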;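 further: 0% = DMSO plus EC80 beta-PEA response and 100% = DMSO alone without agonist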
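Test system – hTAAR1-expressing CHO RD-HGA16 cells, Gα16-coupled · Also added – β-PEA at EC80 concentration, post-compound challenge · Compound – 3 µM, single point · Incubation – dye loading 75 min at 37 °C, then 30 min room temperature · Measured by – Fluo-8 intracellular calcium dye fluorescence, real-time kinetic reads · Benchmarks – vehicle and agonist controls · Replicates – singlicate, one well per test compound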
OX1R antag-1 – antagonists of human orexin 1 receptor (OX1R); inhibition, % at 6.6 µM; Orexin/Hypocretin receptor type 1 (Homo sapiens), O43613; AID 485270, 2010; 330,000 tested, 1.8% active; OX1R-expressing cells, FRET antagonist read-out; in the data active means inhibition mostly above about 38%, no sharp cut-off; inactive means mostly below about 40%;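 further: 0% = agonist challenge alone and 100% = reference antagonist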
Target sequence (O43613 whole entry, looked up): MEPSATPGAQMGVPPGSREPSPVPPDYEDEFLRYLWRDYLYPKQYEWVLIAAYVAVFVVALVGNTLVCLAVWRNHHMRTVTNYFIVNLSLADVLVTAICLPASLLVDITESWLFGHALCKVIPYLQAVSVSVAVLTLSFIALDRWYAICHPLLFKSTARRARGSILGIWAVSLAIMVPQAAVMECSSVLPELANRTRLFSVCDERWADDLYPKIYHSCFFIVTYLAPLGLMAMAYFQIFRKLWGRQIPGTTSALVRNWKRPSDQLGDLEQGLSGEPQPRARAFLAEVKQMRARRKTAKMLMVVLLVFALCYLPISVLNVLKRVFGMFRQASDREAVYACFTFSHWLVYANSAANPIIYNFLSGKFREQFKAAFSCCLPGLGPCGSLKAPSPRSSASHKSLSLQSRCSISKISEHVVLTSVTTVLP
CHO parental Ca – ATP-evoked calcium signal inhibitors, parental CHO, primary screen, counter-screen for OX1R antagonist project, cell-based, fluorescence, Fluo-8 calcium dye; parental CHO-K1, ATP-induced calcium, Fluo-8 fluorescence; inhibition, % at 5.6 µM; 330,000 tested, 0.63% active; AID 463079, 2010;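 active means inhibition above that plate's mean sample inhibition plus 3 SD, cut at about 26% in these data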;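 further: 0% = ATP-challenged DMSO wells and 100% = DMSO wells without ATP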
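material = parental CHO cells | also added = ATP as calcium-mobilizing challenge | dosing = single point at 5.6 µM | detection = intracellular calcium via Fluo-8 no-wash fluorescent dye | read-out = % inhibition | benchmarks = low control ATP plus DMSO, high control DMSO only | repeats = one well per compound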
OX1R antag-2 – OX1R (HCRTR1) antagonists, primary screen, fluorescence, CHO/OX1R cells, Fluo-8 calcium, orexin A; 330,000 tested, 0.43% active; AID 434989, 2010; inhibition, % at 5 µM; Fluo-8 calcium fluorescence; Orexin/Hypocretin receptor type 1 (Homo sapiens), O43613;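 active means inhibition above its plate's threshold, mean inhibition of all tested compounds on the plate plus 3 SD, cut at about 37% in these data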;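 further: 0% = orexin A challenge wells and 100% = SB-334867-A antagonist wells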
TAAR1 ag confirm – human TAAR1 agonists, retest of hits, confirmation, Fluo-8 calcium fluorescence, CHO RD-HGA16 cells | shares compounds with TAAR1 ag | scaled: DMSO 0%, maximal phenethylamine 100% | activation, % at 3 µM | 2,400 tested, 82% active | AID 651783, 2012;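 active means activation above a cutoff set at the run's mean compound activation plus 3 SD, cut at about 39% in these data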
Ga16 ag counter – nonselective calcium mobilization agonists, CHO-Ga16 cells, counter-screen for hTAAR1 agonist project, cell-based, fluorescence, CHO-Ga16 parental line. shares compounds with TAAR1 ag. Fluo-8 calcium fluorescence; normalized to maximal ATP response, DMSO zero. activation, % at 3 µM. 2,400 tested, 50% active. AID 651787, 2012;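 active means activation above the run cutoff, the mean activation over all tested wells plus 3 SD, cut at about 12% in these data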;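 further: 0% = DMSO wells and 100% = maximal ATP response on the peak over basal ratio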
TAAR1 desens – TAAR1 desensitization by agonist hits, confirmation, counter-screen for TAAR1 agonist project, cell-based, fluorescence, tachyphylaxis | shares compounds with TAAR1 ag | CHO RD-HGA16 hTAAR1, Fluo-8 calcium, beta-PEA response inhibition | inhibition, % at 3 µM | 2,400 tested, 46% active;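 active means inhibition above the run cutoff, the mean inhibition of all test compounds plus 3 SD, cut at about 49% in these data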;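 further: beta-PEA stimulus applied at its EC80; loss of beta-PEA calcium signal after compound pretreatment read as receptor desensitization; 0% = DMSO with beta-PEA at EC80 and 100% = DMSO alone without agonist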
Ga16 nonsel ant – inhibition of ATP-evoked calcium response in CHO-Ga16 cells, counter-screen for TAAR1 agonist project, cell-based, fluorescence; 2,400 tested, 39% active; shares compounds with TAAR1 ag; inhibition, % at 3 µM; CHO-Ga16 ATP-induced calcium, Fluo-8 fluorescence;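 active means inhibition above the plate's mean compound inhibition plus 3 SD, computed per plate, cut at about 22% in these data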;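 further: 0% = EC80 ATP with DMSO and 100% = DMSO wells without ATP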
The depositor's hits bear a star; / = not tested or not shown. Shown are actives, neighbours in structure and some others; about 3.9% of the full set was active somewhere.

SMILES	TAAR1 ag	TAAR1 antagonist	OX1R antag-1	CHO parental Ca	OX1R antag-2	TAAR1 ag confirm	Ga16 ag counter	TAAR1 desens	Ga16 nonsel ant
CC1(c2ccc(OC(F)F)cc2)NC(=O)N(/N=C/c2c(O)ccc3ccccc23)C1=O (stereo unspecified)	63.8*	53.5*	14.2	6.2	0.9	68.1*	47.7*	72.6*	59.2*
N#Cc1c(N)sc2c1CCN(CCc1ccccc1)C2	78.8*	44.4	23.3	10.3	-7.6	83.9*	2.1	64.5*	0.7
O=C(NCCc1ccccc1Cl)[C@@H]1CCCN1C(=O)[C@@H](NC(=O)N1CCOCC1)C1CCCCC1	57.2*	34.7	/	/	/	74.4*	2.3	80.2*	5.7
Cc1ccc(-n2nnc3c(=O)n(Cc4cc(C)ccc4C)cnc32)cc1	43.1*	94.9*	4.6	-5.1	-8.1	70.8*	35.0*	86.8*	52.6*
CC(C)c1ccc2nc3sc(C(=O)N4CCc5ccccc5C4)c(N)c3cc2c1	82.9*	19.9	16.4	-11.7	-19.8	87.6*	31.0*	63.4*	39.6*
CC(C)(C)c1csc(Sc2ncccc2[N+](=O)[O-])n1	-2.0	-19.1	10.7	-11.3	-26.3	/	/	/	/
O=C(NCc1ccco1)c1cc(-c2ccc(F)cc2)on1	49.3*	34.3	8.4	-9.3	-17.6	1.5	2.5	-0.5	4.7
CCOC(=O)N1CCC(NC(=O)c2cnn3c(C(F)(F)F)cc(-c4cccc(OC)c4)nc23)CC1	71.2*	1.8	9.7	-24.9	-12.1	2.8	4.0	19.1	15.9
CCC(C)(C)NC(=O)c1ccc(Sc2nncn2C)c([N+](=O)[O-])c1	2.4	-17.4	28.9	-4.8	-15.8	/	/	/	/
CCC(=O)Nc1cccc(NC(=S)NC(=O)Cc2ccccc2)c1	10.8	8.4	12.8	-15.9	-7.5	/	/	/	/
O=C(N[C@@H](Cc1cccnc1)C(=O)N1CCC[C@H]1C(=O)NCCc1ccccc1Cl)c1ccccc1	54.8*	76.5*	/	/	/	91.7*	7.3	89.7*	1.5
CCOc1cc(/C=C2/C(=O)NN(c3cccc(Cl)c3)C2=O)ccc1O	52.8*	-13.1	0.0	-5.8	-13.1	61.7*	17.5*	16.7	10.7
O=C(Nc1ccc(-n2nncc2-c2ccco2)cc1)c1cccc(F)c1	3.7	35.3	10.6	-9.1	-2.9	/	/	/	/
O=C(N[C@@H](Cc1cccnc1)C(=O)N1CCC[C@H]1C(=O)NCCc1ccccc1Cl)c1ccc(Cl)c(Cl)c1	70.8*	91.4*	/	/	/	83.9*	4.7	102.8*	21.1
O=S1(=O)c2ccc(Br)cc2OC[C@H](c2ccccc2)N1Cc1ccccc1	1.4	-3.3	/	/	/	/	/	/	/
CC(C)C[C@H]1COc2cccc(NCCO)c2S(=O)(=O)N1	1.9	-5.3	/	/	/	/	/	/	/
c1ccc(Cn2nnnc2C(c2cccs2)N2CCc3ccccc3C2)cc1 (stereo unspecified)	/	/	4.8	-9.4	-4.0	/	/	/	/
O=C(NCc1nc2ccccc2[nH]1)c1ccc(Cl)c(S(=O)(=O)N2CCCC2)c1	5.7	15.7	9.8	-35.2	-26.9	/	/	/	/
Cc1ccc(CNC(=O)c2cccnc2Sc2cccc(Cl)c2)cc1	73.0*	30.1	4.9	-11.5	-2.5	82.4*	39.8*	47.2	34.6*
CCCCOc1ccc(C(=O)NC2CCCCN(C)C2=O)cc1 (stereo unspecified)	1.2	1.9	/	/	/	/	/	/	/
Cc1cccc(CSC(=N)N)c1	66.7*	40.2	21.4	-1.8	-17.2	93.4*	5.4	67.6*	5.6
Cc1cccc(C)c1NC(=O)C(c1ccccc1)N1CCC(c2ccccc2)CC1 (stereo unspecified)	-0.3	-1.6	/	/	/	/	/	/	/
CCC(C)NS(=O)(=O)c1ccc(NC(=O)c2cccs2)cc1 (stereo unspecified)	6.6	8.8	27.6	2.2	6.5	/	/	/	/
COc1ccc(C(=O)N/C(=C\c2cn(S(=O)(=O)N(C)C)c3ccccc23)C(=O)NCCN2CCOCC2)cc1	0.2	-17.3	4.7	-19.1	-29.1	/	/	/	/
COc1ccc(-c2csc(NC(=O)CN3C(=O)C4CC=CCC4C3=O)n2)cc1 (stereo unspecified)	6.0	18.2	11.8	-15.6	-8.1	/	/	/	/
SMILES	TAAR1 ag	TAAR1 antagonist	OX1R antag-1	CHO parental Ca	OX1R antag-2	TAAR1 ag confirm	Ga16 ag counter	TAAR1 desens	Ga16 nonsel ant
O=C(NCC(c1ccco1)N1CCc2ccccc2C1)C(=O)Nc1ccc(F)cc1F (stereo unspecified)	58.0*	13.8	21.2	-16.4	-6.5	41.5*	5.3	10.0	15.5
O=[N+]([O-])c1ccc2c(c1)C(O)n1nc(-c3ccc(Cl)cc3Cl)nc1S2 (stereo unspecified)	5.4	8.5	15.7	-9.4	-9.4	/	/	/	/
CCOC(=O)c1cccc(NC(=O)CCS(=O)(=O)c2cccs2)c1	2.9	-9.3	17.0	-11.6	-26.5	/	/	/	/
COc1cc(OC)cc(C(=O)N2CCN(S(=O)(=O)c3ccc(Cl)s3)CC2)c1	3.6	9.0	0.1	-23.5	-20.7	/	/	/	/
Cc1ccn2c(CNCC3OCCc4ccccc43)c(C(=O)N3CCCCCC3)nc2c1 (stereo unspecified)	83.9*	38.6	13.7	-20.2	-21.1	81.3*	4.6	71.1*	13.6
COc1ccc(C(=O)CCN2CCCC(C)C2)cc1 (stereo unspecified)	78.8*	15.7	-0.3	-4.3	-10.7	76.1*	1.1	18.5	2.1
O=C(Cc1nnc(NC(=O)Nc2ccccc2)s1)Nc1ccccc1	52.3*	42.6	5.9	2.4	9.2	64.6*	1.7	70.5*	7.7
COc1cccc(OCC(O)CN2CCC(CN3C(=O)c4cccc5cccc(c45)C3=O)CC2)c1 (stereo unspecified)	4.4	-1.7	34.7	-4.8	-22.2	/	/	/	/
O=C(c1ccccc1)c1ccc(OCC(O)CNCc2ccc(Cl)cc2)cc1 (stereo unspecified)	49.5*	17.6	-1.9	-14.9	-28.3	48.1*	17.4*	25.6	27.7*
Cc1ccc(C(=O)N2CCN(Cc3ccccc3)CC2)o1	0.5	-18.6	5.4	-1.9	-4.2	/	/	/	/
